Screens: PubChem, several laboratories
Sampled rows, rich in hits. Any-hit rate of the full collection: about 9%.
M1 antagonist: antagonists of rat M1 muscarinic receptor; P08482; CHO-M1 cells, Fluo-4 calcium, ACh EC80 antagonist mode; active compounds read low; B-score at 10 µM; 64,000 compounds, 3.4% hits; AID 628;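 active = calcium fluorescence response, raw or row-and-column corrected B-score, differing from the plate sample mean either way at a set confidence level, mostly lower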
Target sequence (P08482 whole entry, looked up): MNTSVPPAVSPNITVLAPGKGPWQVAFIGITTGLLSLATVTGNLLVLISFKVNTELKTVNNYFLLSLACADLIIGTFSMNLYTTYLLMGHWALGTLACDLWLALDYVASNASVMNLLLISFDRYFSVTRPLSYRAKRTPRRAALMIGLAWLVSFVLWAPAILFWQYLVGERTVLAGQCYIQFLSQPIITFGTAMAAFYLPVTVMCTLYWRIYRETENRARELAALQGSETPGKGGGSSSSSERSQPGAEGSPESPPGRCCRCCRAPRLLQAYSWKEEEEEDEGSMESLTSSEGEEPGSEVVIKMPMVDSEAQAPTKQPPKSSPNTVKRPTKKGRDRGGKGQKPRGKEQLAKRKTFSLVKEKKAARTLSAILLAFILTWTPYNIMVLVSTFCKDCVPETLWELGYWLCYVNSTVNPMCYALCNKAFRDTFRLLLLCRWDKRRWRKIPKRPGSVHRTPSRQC
AP complement: alternative pathway complement inhibition, orthogonal assay | Human serum alternative complement pathway, LPS-coated ELISA, C3 deposition; tested in compound mixtures | inhibition, % at 5 µM | 62,000 compounds, 0.08% hits | AID 1235;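 active = inhibition above 30% in each of the two pooled mixtures holding the compound, so the lower value exceeds 30%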;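 note: 0% = serum in Mg-EGTA without compound and 100% = EDTA serum blank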
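Test system: human serum alternative complement pathway, C3 deposition on LPS-coated wells; also added: Plate-bound LPS; doses: 5 µM per compound in ten-compound mixtures; schedule: 1 h at 37 °C; detection: Anti-C3 ELISA, OD 450 nm; evaluation: percent inhibition of C3 deposition onto LPS; repeats: two pool placements per compound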
M1 ag: agonists of M1 muscarinic receptor; B-score at 10 µM; CHO-M1 cells, Fluo-4 calcium fluorescence, agonist mode; active compounds read high; 64,000 compounds, 3% hits;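 active = fluorescence rise, raw or as B-score row- and column-corrected plate score, outside the 99.7% band of its plate's samples, either direction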
D1 allo mod: allosteric modulators of human D1 dopamine receptor; P21728; HEK293 D1, CRE-luciferase, dopamine EC30 potentiation; actives deviate in either direction; B-score at 10 µM; 58,000 compounds, 5.9% hits;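 active = luminescence count or its row- and column-corrected plate score outside the 99.7% band of the plate's sample wells, on either side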
mHtt clearance: compounds clearing mutant huntingtin protein | 47,000 compounds, 0.42% hits | AID 853 | HeLa Exon1htt(103Q)mCFP, aggregate imaging; zero = plate's median compound well | inhibition, % at 1.5 µM;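 active = inhibition of aggregate fluorescence above about 70%, also judged a hit by eye on the cell image, limit read from the data, passing the limit was not always enough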;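 note: cells exposed to compound for three days before fixation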
M1 antag confirm: M1 muscarinic receptor (rat) antagonism, confirmed | shares compounds with M1 antagonist | CHO-M1 cells, Fluo-4 calcium, ACh EC80 antagonism; active compounds read low | calcium response (max-min fluorescence) at 10 µM | 1,700 compounds, 43% hits | AID 677;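 active = calcium response below the same-plate mean of wells given acetylcholine alone at its 80%-effect dose, minus 3 SD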;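 note: raw fluorescence intensity difference in arbitrary instrument units and not normalized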
mGluR4 antag: acts on human mGluR4 in M1 antagonist selectivity test | 1,700 compounds, 0.9% hits | fluorescence response (max-min) at 10 µM | CHO-mGluR4 calcium flux, Fluo-4 fluorescence, glutamate EC80; active compounds read low | shares compounds with M1 antagonist | AID 678;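 active = fluorescence response below the plate's average for near-maximal glutamate wells, less 3 SD of those wells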;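 note: raw unnormalized fluorescence span taken in the window right after glutamate addition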
* = called active by the depositor; nt = not tested or not shown.

SMILES	M1 antagonist	AP complement	M1 ag	D1 allo mod	mHtt clearance	M1 antag confirm	mGluR4 antag
COC(=O)C1=C(C)N=C2SCCC(=O)N2C1/C=C/c1ccccc1 (centres undefined)	-4.5*	13	0.59	0.25	-9	253*	222
O=c1c(CN2CCN(Cc3ccccc3)CC2)coc2ccc(Cl)cc12	-4.2*	-6	-0.83	-0.67	nt	365*	194
CC(C)N1C(=O)C2ON(c3ccccc3)C(c3cccs3)C2C1=O (centres undefined)	-3.8*	-13	-0.055	-0.023	2	542	243
CC(C)(C)c1cnnn1-c1ccc(NC(=O)c2ccc(Br)o2)cc1	-2.3*	0	-0.014	nt	nt	560*	236
O=C(NCc1cccs1)c1cc(C2CC2)on1	nt	nt	nt	nt	20	nt	nt
CCOC(=O)NC(Nc1sc2c(c1C(=O)OC)CCN(C)C2)(C(F)(F)F)C(F)(F)F	-1.4*	nt	0.76	-0.7	-52	443	217
COCCN(C(=O)CCC(=O)Nc1ccccn1)C(C(=O)NC1CCCC1)c1ccc(OC)cc1 (centres undefined)	0.21	3	-0.28	nt	3	nt	nt
CCOC(=O)c1ccc(NC(=O)CCC(CC)C(=O)O)cc1 (centres undefined)	0.25	nt	-0.99	nt	nt	nt	nt
COc1ccccc1N1CCN(C(c2cc3cc(C)ccc3[nH]c2=O)c2nnnn2C2CCCC2)CC1 (centres undefined)	1.1	0	-0.17	-0.048	2	nt	nt
Cc1ccc(N2CC(C(=O)NCc3ccccn3)CC2=O)cc1 (centres undefined)	1.8	28	-0.1	-0.095	-31	nt	nt
CN1CCCN(C(c2ccccc2)c2ccc(Cl)cc2)CC1 (centres undefined)	-16*	-3	0.81	-3.3	nt	14*	214
C1CCC(OCCN2CCN(CCOC3CCCCC3)CC2)CC1	-2.2	18	-1.2	-0.16	-52	nt	nt
O=C(CCN1CCc2ccccc2C1)c1ccc2c(c1)OCCO2	-5.7*	14	-0.17	-1.1	52	487*	254
Cn1c(CN2CCCCC2)nc2cc(NC(=O)c3ccccc3)ccc21	-2.8*	0	0.034	nt	-27	472	208
Cc1ccc(N=C2CCCN2Cc2ccccc2)c(C#N)c1	nt	nt	nt	nt	-89	nt	nt
N#Cc1cnc(Nc2nc3ccccc3o2)nc1-c1ccccc1	-0.51	18	0.54	nt	nt	nt	nt
Cc1ccc(S(=O)(=O)Cn2nnnc2C(C(C)C)N2CCSCC2)cc1 (centres undefined)	-2.3*	10	0.74	0.00025	15	646	240
CNC(=O)C1C2C=CC3(O2)C1C(=O)N(C1CC1)C3C(=O)NCc1ccc(OC)cc1 (centres undefined)	-2.1*	6	-0.57	-0.0055	-24	679	243
Cc1cc(N2CCC(N(C)C3CCCC3)CC2)nc2cc(O)ccc12	-0.69*	14	-0.48	nt	nt	579*	187
N#Cc1ccc(N2CCN(C(=O)c3cccc(F)c3)CC2)c(F)c1	-0.74	3	-1.8	0.0031	nt	nt	nt
O=C(NCCN1CCN(C(=O)c2cccs2)CC1)c1cccs1	-2.3*	10	-0.6	-0.42	44	560	234
c1ccc2c(c1)[nH]c1c(N3CCOCC3)ncnc12	-1	-5	0.83	-0.5	-49	nt	nt
O=C(OCC(=O)N1CCN(C(=O)COC(=O)c2ccncc2)CC1)c1ccncc1	-1.1	19	-1.5	-0.071	nt	nt	nt
CCCCOc1ccc(C(=O)C(CN2CCOCC2)c2ccccc2)cc1 (centres undefined)	nt	nt	nt	nt	-13	nt	nt
Clc1cc(Br)ccc1OCCOCCN1CCOCC1	-0.73*	-3	0.034	nt	25	448	226
SMILES	M1 antagonist	AP complement	M1 ag	D1 allo mod	mHtt clearance	M1 antag confirm	mGluR4 antag
CN1CCN(CC(=O)n2c3c(c4ccccc42)CCCC3)CC1	-2.9*	5	2.4	-1.7	nt	457*	285
CC(C)=CCC/C(C)=C/CCC(C)NCCN1CCNCC1 (centres undefined)	-6.6*	-15	-0.08	-0.38	nt	390*	262
Cc1cc(C)c(C#N)c(Sc2nnnn2-c2ccccc2)n1	nt	nt	nt	nt	-43	nt	nt
CC(=O)c1ccccc1OCC(O)CN1CCN(C(c2ccccc2)c2ccccc2)CC1 (centres undefined)	-7.9*	17	1.2	nt	nt	133*	231
C=CCSc1nnc(NC(=O)CSc2nc3ccccc3o2)s1	-2.1	-13	-0.48	-0.35	-4	nt	nt
CCOC(=O)C1CC=C(Cl)CC1C(=O)Nc1nccs1 (centres undefined)	-0.0061	6	-0.19	0.64	-47	nt	nt
CN(C1CCCCC1)S(=O)(=O)Cc1ccccc1	0.46	5	-0.43	1.1	nt	nt	nt
Cc1ccc(C(=O)CC2(O)C(=O)N(C)c3ccc(Br)cc32)c(C)c1 (centres undefined)	-2.2*	9	-0.38	-0.16	20	642	186
CC(=O)c1ccccc1Oc1nc(CN2CCOCC2)nc2scc(-c3cccs3)c12	-2.3*	7	0.18	0.02	nt	478*	183
c1ccc2c(c1)[nH]c1c(N3CCSCC3)ncnc12	-2.9*	nt	3.9	nt	10	678	241
CCN(CC)c1ncnc2sc(C(=O)N3CCN(c4ccccc4)CC3)c(C)c12	1.5	nt	-0.13	-1	nt	nt	nt
O=S(=O)(c1ccc2c(c1)OCCO2)N1CCC(O)(c2ccc(Cl)cc2)CC1	-8.7*	-12	-0.66	-2	-27	475*	260
COc1ccc(OC)c2sc(N3CCCCC3)nc12	-4.2*	-10	-0.33	-1.2	19	386*	252
CCOC(=O)c1oc2ccccc2c1NC(=O)c1cccc(OC)c1	-0.62	0	0.36	0.51	-16	nt	nt
CC(=O)N1C(C(=O)O)CSC1c1ccc(C)cc1 (centres undefined)	-0.84	15	1.7	nt	nt	nt	nt
CCN(CCCc1ccccc1)CCCc1ccccc1	-13*	20	-1.2	-5	nt	18*	256
Cc1cc(N2CCCCC2)n2nc(C)c(-c3ccccc3)c2n1	-0.00084	24	-0.89	0.33	-4	nt	nt
Cn1cc(NC(=O)c2cc(NC(=O)c3cc(NC=O)cn3C)cn2C)cc1C(=O)NCCC(=N)N	-6.1	10	-0.15	-0.66	nt	nt	nt
CC(C)CCNC(=O)Cn1c(=O)oc2cc(S(=O)(=O)N3CCc4ccccc43)ccc21	-4.5*	0	-0.89	-0.46	11	478*	201
O=C(Nc1ccc(Cl)cc1)N1CCN(c2ccc3nnc(-c4ccc(F)cc4)n3n2)CC1	-4.4*	10	0.73	0.56	nt	386*	258
COC(=O)C1=CN(C2CC2)C=C(C(=O)OC)C1c1ccc(C(=O)OC)cc1	-5.9*	6	-0.58	1.4	nt	188*	183
